TRPC4 potent: positive allosteric modulators of TRPC4, primary screen, cell-based, mouse TRPC4beta, HEK293 mu-opioid, Fluo-4 calcium | B-score at 10 µM | DAMGO EC20, Fluo-4 Ca2+ flux; hits give high values | Short transient receptor potential channel 4 (Mus musculus), Q9QUQ5 | 310,000 compounds, 0.42% hits;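 active means B-score of calcium response area above 5 SD of library B-scores, with initial fluorescence ratio within 5 SD of library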
Target sequence (Q9QUQ5 whole entry, looked up): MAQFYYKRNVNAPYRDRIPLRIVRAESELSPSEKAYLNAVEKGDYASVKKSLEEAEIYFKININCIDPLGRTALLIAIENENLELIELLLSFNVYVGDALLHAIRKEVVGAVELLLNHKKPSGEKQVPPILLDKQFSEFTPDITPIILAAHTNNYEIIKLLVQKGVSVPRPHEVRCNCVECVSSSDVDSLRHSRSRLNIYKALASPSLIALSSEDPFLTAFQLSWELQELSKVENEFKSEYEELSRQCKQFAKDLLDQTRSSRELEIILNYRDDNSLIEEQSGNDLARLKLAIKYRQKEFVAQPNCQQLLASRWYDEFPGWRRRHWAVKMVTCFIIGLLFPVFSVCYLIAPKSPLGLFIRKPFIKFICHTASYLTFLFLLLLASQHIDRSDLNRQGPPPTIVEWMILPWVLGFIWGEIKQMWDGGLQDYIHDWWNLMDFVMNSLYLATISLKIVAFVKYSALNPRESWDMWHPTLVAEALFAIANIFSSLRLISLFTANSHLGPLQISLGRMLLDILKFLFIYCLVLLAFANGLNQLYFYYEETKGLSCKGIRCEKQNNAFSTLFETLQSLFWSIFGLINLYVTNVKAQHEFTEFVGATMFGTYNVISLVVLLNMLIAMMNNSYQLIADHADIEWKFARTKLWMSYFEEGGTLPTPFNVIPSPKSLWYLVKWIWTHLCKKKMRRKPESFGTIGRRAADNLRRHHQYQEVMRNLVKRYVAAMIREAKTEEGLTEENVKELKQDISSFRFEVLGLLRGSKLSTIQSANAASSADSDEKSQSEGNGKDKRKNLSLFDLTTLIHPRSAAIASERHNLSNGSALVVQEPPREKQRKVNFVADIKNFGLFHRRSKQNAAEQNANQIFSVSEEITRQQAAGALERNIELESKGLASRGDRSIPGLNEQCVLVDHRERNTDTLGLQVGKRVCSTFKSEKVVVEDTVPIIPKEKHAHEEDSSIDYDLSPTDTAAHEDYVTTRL
TRPC4 inh: inhibitors of mouse TRPC4 channel, primary screen, Fluo4 calcium, HEK293 TRPC4beta/mu-opioid cells | 300,000 compounds, 0.39% hits | B-score at 10 µM | DAMGO-evoked Fluo4 calcium flux; hits give low values | AID 2247, 2010;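 active means B-score over 3 SD under the library average, no early fluorescence shift, positive overall ratio signal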
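Assay system: HEK293 cells with stable TRPC4beta plus mu-opioid receptor expression; Probe or stimulus: DAMGO in two steps, submaximal then maximal; Dosing: single-point compound dosing; Measured by: Fluo4 calcium-dye fluorescence, kinetic read; Read-out basis: B score from integrated Fluo4 fluorescence ratio.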
Platelet DG rel: inhibitors of platelet dense granule secretion, primary screen, cell-based, MLPCN, human platelets; inhibition, %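 (compounds screened at 7.5 µM in platelet-rich plasma)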; 300,000 compounds, 0.22% hits; AID 1663, 2009; human platelet-rich plasma, SFLLRN dense granule ATP release, luminescence;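 active means mean replicate score, as percent of positive control, at or above 50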
TRPC6 activator: mouse TRPC6 channel activators, primary screen, cell-based, HEK293, membrane potential dye. Short transient receptor potential channel 6 (Mus musculus), Q61143. HEK293-TRPC6 membrane potential dye fluorescence; hits give high values. B-score at 10 µM. 310,000 compounds, 0.13% hits;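 active means B-score of the integrated fluorescence ratio above library mean plus 3 SD, and starting fluorescence ratio within library mean plus 5 SD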;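 further: higher score means more depolarization so channel activation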
TRPC6 inhibitor: mouse TRPC6 channel inhibitors, primary screen, cell-based, HEK293, membrane potential dye; ACh-evoked depolarization; hits give low values; B-score at 10 µM; 310,000 compounds, 1.1% hits; AID 2553, 2010;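 active means B-score under library mean minus 3 SD, initial fluorescence not abnormally high, positive integrated signal ratio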;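 further: B-score derived from integrated fluorescence ratio over the kinetic read; more negative B-score means stronger inhibition of depolarization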
TRPC4 agonist: activators of mouse TRPC4 channel, primary screen, Fluo4 calcium, HEK293 TRPC4beta/mu-opioid cells; B-score at 10 µM; Fluo4 calcium fluorescence; hits give high values; 310,000 compounds, 0.49% hits;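 active means B-score above 5 SD of library B-scores, and initial fluorescence ratio not above library mean plus 5 SD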;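 further: positive B-score marks a calcium rise read as TRPC4 activation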
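Material: HEK293 stable line with TRPC4beta plus mu-opioid receptor; technique: Fluo4 calcium-sensitive dye fluorescence, kinetic, 1 Hz baseline; timing: Fluo4 dye loading 45 min at room temperature, 110 s recording; controls: assay buffer as low control, maximal DAMGO as high control; read-out: integrated baseline-normalised fluorescence ratio, converted to per-well B score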
Hits are given with their value. Rows were chosen to be rich in hits. Some 2.5% of all compounds tested hit in one or more screens of this group.

COc1cc(S(=O)(=O)Nc2cccc(C)c2)ccc1NC(=O)c1ccncc1 was read as TRPC4 potent inactive, TRPC4 inh inactive, Platelet DG rel inactive, TRPC6 activator inactive, TRPC6 inhibitor inactive and TRPC4 agonist inactive.
O=C1CN(C(=O)COC(=O)C2CCN(S(=O)(=O)c3ccccc3C(F)(F)F)CC2)c2ccccc2N1 was read as TRPC4 potent 11, TRPC4 inh inactive, Platelet DG rel inactive, TRPC6 activator inactive, TRPC6 inhibitor inactive and TRPC4 agonist inactive.
`CCCc1cc(-c2nc(N)ncc2-c2ccc3c(c2)OCCCO3)c(O)cc1OC` gave TRPC4 potent inactive, TRPC4 inh inactive, Platelet DG rel 70, TRPC6 activator inactive, TRPC6 inhibitor inactive and TRPC4 agonist inactive.
O=C(NCCN1CCN(C(=O)c2ccc(F)cc2)CC1)C(=O)NCc1ccccc1 was read as TRPC4 potent inactive, TRPC4 inh inactive, Platelet DG rel inactive, TRPC6 activator inactive, TRPC6 inhibitor inactive and TRPC4 agonist inactive.
O=C(Nc1nc2c(s1)CN(Cc1ccccc1)CC2)c1c(F)cccc1F was read as TRPC4 potent 17, TRPC4 inh inactive, Platelet DG rel inactive, TRPC6 activator inactive, TRPC6 inhibitor inactive and TRPC4 agonist inactive.
`CC1CCC(NC(=O)CCn2ccc3cc(S(=O)(=O)N4CCCC4)ccc32)CC1` (configuration not stated) gave TRPC4 potent inactive, TRPC4 inh inactive, Platelet DG rel inactive, TRPC6 activator inactive, TRPC6 inhibitor inactive and TRPC4 agonist inactive.
OCCC1CN(Cc2cccc3nccnc23)CCN1Cc1ccc(F)cc1 (configuration not stated) was read as TRPC4 potent inactive, TRPC4 inh inactive, Platelet DG rel inactive, TRPC6 activator inactive, TRPC6 inhibitor inactive and TRPC4 agonist inactive.
`COc1ccccc1N1CCN(C(c2ccccn2)c2nnnn2C2CCCCC2)CC1` (configuration not stated) gave TRPC4 potent inactive, TRPC4 inh inactive, Platelet DG rel inactive, TRPC6 activator inactive, TRPC6 inhibitor inactive and TRPC4 agonist 74.
`Cc1cc(-c2cn3ccccc3n2)c(C)n1-c1ccccc1` gave TRPC4 potent inactive, TRPC4 inh -7, Platelet DG rel inactive, TRPC6 activator inactive, TRPC6 inhibitor inactive and TRPC4 agonist inactive.
`Cc1nn(-c2ccc3ccccc3c2)c(=O)c2ccccc12` gave TRPC4 potent inactive, TRPC4 inh inactive, Platelet DG rel inactive, TRPC6 activator inactive, TRPC6 inhibitor inactive and TRPC4 agonist inactive.
For COc1ccc(-c2cc(C)no2)cc1S(=O)(=O)N1CCN(C(=O)c2ccco2)CC1 the results were TRPC4 potent inactive, TRPC4 inh inactive, Platelet DG rel inactive, TRPC6 activator inactive, TRPC6 inhibitor inactive and TRPC4 agonist inactive.
O=C(COC(=O)c1ccc(O)cc1)Nc1cccc(S(=O)(=O)N2CCCCC2)c1 was read as TRPC4 potent inactive, TRPC4 inh inactive, Platelet DG rel inactive, TRPC6 activator inactive, TRPC6 inhibitor inactive and TRPC4 agonist inactive.
Screening CCOc1ccc(NC(=O)c2c(NC(=O)CNCCN3CCOCC3)sc3c2CCC3)cc1 returned TRPC4 potent inactive, TRPC4 inh inactive, Platelet DG rel inactive, TRPC6 activator inactive, TRPC6 inhibitor -5.7 and TRPC4 agonist inactive.
Screening Cc1cc(Cl)ccc1C(=O)C1CCCN(C(=O)c2cscn2)C1 (configuration not stated) returned TRPC4 potent inactive, TRPC4 inh inactive, Platelet DG rel inactive, TRPC6 activator inactive, TRPC6 inhibitor inactive and TRPC4 agonist inactive.
`COc1ccc(-c2nc(CS(=O)(=O)CC(=O)NCCCN3CCOCC3)c(C)o2)cc1` gave TRPC4 potent inactive, TRPC4 inh inactive, Platelet DG rel inactive, TRPC6 activator inactive, TRPC6 inhibitor inactive and TRPC4 agonist inactive.
For CCc1ccc(/C=C2/SC(N3CCOCC3)=NC2=O)cc1 the results were TRPC4 potent inactive, TRPC4 inh inactive, Platelet DG rel inactive, TRPC6 activator inactive, TRPC6 inhibitor inactive and TRPC4 agonist inactive.
Screening COc1ccc(-c2csc(NS(=O)(=O)c3ccc([N+](=O)[O-])cc3)n2)cc1 returned TRPC4 potent inactive, TRPC4 inh inactive, Platelet DG rel inactive, TRPC6 activator inactive, TRPC6 inhibitor inactive and TRPC4 agonist inactive.
For OCC1(CCCc2ccccc2)CCN(Cc2cnc(N3CCOCC3)s2)CC1 the results were TRPC4 potent inactive, TRPC4 inh inactive, Platelet DG rel inactive, TRPC6 activator inactive, TRPC6 inhibitor inactive and TRPC4 agonist 46.
`O=C1c2ccccc2NC(c2ccc([N+](=O)[O-])cc2)N1O` (configuration not stated) gave TRPC4 potent inactive, TRPC4 inh inactive, Platelet DG rel inactive, TRPC6 activator inactive, TRPC6 inhibitor inactive and TRPC4 agonist inactive.
Screening Cc1ccc(C(O)CCc2ccc(N)cc2)cc1 (configuration not stated) returned TRPC4 potent inactive, TRPC4 inh inactive, Platelet DG rel inactive, TRPC6 activator inactive, TRPC6 inhibitor inactive and TRPC4 agonist inactive.
For CCC(C)(C)n1nnnc1C(c1cccnc1)N1CCC(Cc2ccccc2)CC1 (configuration not stated) the results were TRPC4 potent inactive, TRPC4 inh -6, Platelet DG rel inactive, TRPC6 activator inactive, TRPC6 inhibitor inactive and TRPC4 agonist inactive.
`COc1cccc(CN(C)CC(=O)Nc2cccc3ccccc23)c1` gave TRPC4 potent inactive, TRPC4 inh inactive, Platelet DG rel inactive, TRPC6 activator inactive, TRPC6 inhibitor inactive and TRPC4 agonist inactive.
`CN(Cc1ccccc1)C(=O)C1CCCN(Cc2cccc(Cl)c2)C1` (configuration not stated) gave TRPC4 potent inactive, TRPC4 inh -8, Platelet DG rel inactive, TRPC6 activator inactive, TRPC6 inhibitor inactive and TRPC4 agonist inactive.
Screening COc1ccc(S(=O)(=O)N2CCCCC2)cc1NC(=O)c1ccc([N+](=O)[O-])o1 returned TRPC4 potent inactive, TRPC4 inh inactive, Platelet DG rel inactive, TRPC6 activator inactive, TRPC6 inhibitor inactive and TRPC4 agonist inactive.
Screening COc1ccc(CCC(=O)Nc2cc(Cl)ccc2N2CCN(C)CC2)cc1 returned TRPC4 potent 12, TRPC4 inh inactive, Platelet DG rel inactive, TRPC6 activator inactive, TRPC6 inhibitor inactive and TRPC4 agonist inactive.
For CSCC[C@H](NC(=O)N1CCn2c1nc1ccccc12)C(=O)NCc1ccc(C)cc1 the results were TRPC4 potent 43, TRPC4 inh inactive, Platelet DG rel inactive, TRPC6 activator inactive, TRPC6 inhibitor inactive and TRPC4 agonist inactive.
For CCC1CCc2sc(C(=O)NC3CCN(Cc4ccccc4)CC3)cc2C1 (configuration not stated) the results were TRPC4 potent inactive, TRPC4 inh inactive, Platelet DG rel inactive, TRPC6 activator inactive, TRPC6 inhibitor inactive and TRPC4 agonist inactive.
